In ChEMBL document CHEMBL1132106, “Synthesis, biological activity, and conformational analysis of four seco-D-15,19-bisnor-1alpha,25-dihydroxyvitamin D analogues, diastereomeric at C17 and C20” (1999):

Experiments:
[1] = target: T1, Vitamin D3 receptor (Sus scrofa) (UniProt A3RGC1); experiment: Binding affinity for porcine intestinal Vitamin D3 receptor (VDR) relative to 1,25(OH)2D3 (100)
T1 sequence (whole entry): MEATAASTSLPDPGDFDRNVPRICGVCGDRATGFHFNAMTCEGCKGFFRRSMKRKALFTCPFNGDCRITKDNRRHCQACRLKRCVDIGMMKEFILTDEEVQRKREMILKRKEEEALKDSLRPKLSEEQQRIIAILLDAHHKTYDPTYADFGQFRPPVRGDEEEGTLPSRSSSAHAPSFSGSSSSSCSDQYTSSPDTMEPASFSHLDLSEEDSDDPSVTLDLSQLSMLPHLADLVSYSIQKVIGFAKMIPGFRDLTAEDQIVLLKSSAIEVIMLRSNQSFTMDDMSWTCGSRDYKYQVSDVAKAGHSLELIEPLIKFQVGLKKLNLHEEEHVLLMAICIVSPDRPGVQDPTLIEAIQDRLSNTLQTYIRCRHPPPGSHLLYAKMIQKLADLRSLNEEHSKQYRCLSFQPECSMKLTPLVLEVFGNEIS
Outline: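 Competition with [3H]1,25(OH)2D3 for receptor in high-speed supernatant of normal pig intestinal mucosa homogenate. Incubated 20 h at 4 °C, then dextran-coated charcoal phase separation. Relative affinity from the concentration displacing 50% of tracer, referenced to 1,25(OH)2D3 at 100%.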

[2] = test system: Gallus gallus; experiment: In Vivo evaluation for the calcemic activity in vitamin D-replete normal in ICA chick; type: functional
[3] = test system: HL-60; experiment: In vitro induction of cell differentiation in HL-60 cells relative to 1,25(OH)2D3 (100); type: functional, Homo sapiens
Outline: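 HL-60 cells seeded at 4×10^4 cells/mL in RPMI 1640 with 20% FCS and gentamycin, 37 °C, 5% CO2. Compounds added in ethanol (final <0.2%) one day later, then cultured 4 days. Differentiation read as NBT reduction: 1×10^6 cells/mL mixed with PMA (200 ng/mL) and NBT ([…]), 30 min at 37 °C. Formazan-positive cells counted by hemacytometer.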

[4] = target: T2, Vitamin D-binding protein (Rattus norvegicus) (UniProt P04276); experiment: Binding affinity for rat vitamin D binding protein (DBP) relative to 1,25(OH)2D3 (100)
T2 sequence (whole entry): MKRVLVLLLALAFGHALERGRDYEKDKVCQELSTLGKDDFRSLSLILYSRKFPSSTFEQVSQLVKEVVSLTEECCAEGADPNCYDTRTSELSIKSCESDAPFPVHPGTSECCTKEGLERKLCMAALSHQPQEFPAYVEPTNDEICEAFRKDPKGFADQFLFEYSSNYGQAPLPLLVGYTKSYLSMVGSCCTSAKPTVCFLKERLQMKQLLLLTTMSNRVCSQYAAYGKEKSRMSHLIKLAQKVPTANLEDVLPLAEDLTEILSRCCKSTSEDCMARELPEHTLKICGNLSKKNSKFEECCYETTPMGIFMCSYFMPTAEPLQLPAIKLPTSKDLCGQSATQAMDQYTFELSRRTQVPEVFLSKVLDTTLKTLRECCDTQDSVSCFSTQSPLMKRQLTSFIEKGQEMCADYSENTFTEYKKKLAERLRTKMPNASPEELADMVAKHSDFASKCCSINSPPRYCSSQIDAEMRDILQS

[5] = test system: Mus musculus; experiment: Hypercalcemic effect by daily sc injection of compound was measured as serum calcium concentration in vitamin D-replete normal NMRI mice relative to 1,25(OH)2D3 (100); type: functional
Outline: (§1)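 Vitamin D-replete normal NMRI mice given compound or solvent by daily subcutaneous injection for 7 consecutive days. Serum calcium concentration used as the read-out.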

[6] = target: T3, Vitamin D-binding protein (Homo sapiens) (UniProt P02774); experiment: Binding affinity for human vitamin D binding protein (hDBP) relative to 1,25(OH)2D3 (100)
T3 sequence (whole entry): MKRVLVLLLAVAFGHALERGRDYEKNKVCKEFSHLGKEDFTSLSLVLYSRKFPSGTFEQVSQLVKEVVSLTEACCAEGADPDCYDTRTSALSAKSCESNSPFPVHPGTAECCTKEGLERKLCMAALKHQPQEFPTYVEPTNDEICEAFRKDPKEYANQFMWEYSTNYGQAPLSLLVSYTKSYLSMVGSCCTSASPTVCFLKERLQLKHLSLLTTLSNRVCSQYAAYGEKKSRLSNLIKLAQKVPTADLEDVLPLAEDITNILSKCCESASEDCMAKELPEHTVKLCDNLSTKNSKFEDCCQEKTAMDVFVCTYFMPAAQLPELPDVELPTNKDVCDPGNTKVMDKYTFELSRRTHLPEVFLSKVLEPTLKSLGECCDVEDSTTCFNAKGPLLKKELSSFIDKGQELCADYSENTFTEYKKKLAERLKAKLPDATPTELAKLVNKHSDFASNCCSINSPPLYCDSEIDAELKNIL
Outline: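 Competition with [3H]1,25(OH)2D3 for human serum DBP (0.18 μM), purified by affinity chromatography. Ligands added in 5 μL ethanol. Incubated 3 h at 4 °C in 0.01 M Tris-HCl with 0.154 M NaCl, pH 7.4. Bound and free separated with cold dextran-coated charcoal. Activity expressed relative to 1,25(OH)2D3 set at 100.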

[7] = test system: MCF7; experiment: Antiproliferative activity on MCF-7 cells relative to 1,25(OH)2D3 (100); type: functional, Homo sapiens
Outline: (§2)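 MCF-7 cells grown in DMEM/F12 with 10% heat-inactivated FCS, glutamine, penicillin and streptomycin, 37 °C, 5% CO2. Seeded at 5×10^3 cells/well. Compounds added after 24 h and incubated 72 h. Then 1 μCi [3H]thymidine per well for 4 h, cells harvested and radioactivity counted. Triplicate cultures. Activity expressed relative to 1,25(OH)2D3 set at 100.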

[8] = test system: Keratinocyte cell line; experiment: Inhibition of human skin keratinocyte proliferation relative to 1,25(OH)2D3 (100); type: functional
Outline: (§3)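 Human foreskin keratinocytes isolated by overnight Dispase digestion and grown in serum-free keratinocyte medium with pituitary extract and EGF. Seeded at 5×10^3 cells/well in medium without insulin. After 1 day, serial dilutions added in ethanol (<0.2% final) for 72 h. Then [3H]thymidine 1 μCi/well for 2 h and incorporation counted.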

[9] = test system: MCF7; experiment: In vitro cell proliferative activity on MCF-7 cells; type: functional, Homo sapiens; outline: as §2
[10] = test system: Keratinocyte cell line; experiment: In vitro proliferative activity on keratinocyte cells; type: functional, Homo sapiens; outline: as §3
[11] = test system: Mus musculus; experiment: In Vivo evaluation for the calcemic activity in vitamin D-replete normal in NMRI mice; type: functional; outline: as §1
[12] = target: T2, Vitamin D-binding protein (Rattus norvegicus); experiment: Binding affinity for rat Vitamin D binding protein

SMILES	Relative binding affinity [1]	Relative binding affinity [4]	Relative binding affinity [6]	ICA [2]	Relative activity [3]	Hypercalcemic activity relative to 1,25(OH)2D3 (=100) [5]	Relative activity [7]	Relative activity [8]	further results
C=C1/C(=C\C=C2/CCC[C@]3(C)[C@@H]([C@@H](C)[C@H](C)CCC(C)(C)O)CC[C@@H]23)C[C@@H](O)C[C@@H]1O	2000	0.25	–	50	11900	–	–	–	–
C=C1/C(=C\C=C2/CCC[C@]3(C)[C@@H]([C@@H](C)CCCC(C)(C)O)CC[C@@H]23)C[C@@H](O)C[C@@H]1O	88	–	0.2	–	3000	800	–	–	–
C=C1/C(=C\C=C2/CCC[C@]3(C)[C@@H]([C@H](C)OCCC(C)(C)O)CC[C@@H]23)C[C@@H](O)C[C@@H]1O [MAXACALCITOL]	18	–	0	–	197	0.3	–	–	–
C[C@H]([C@@H](C)CCCC(C)(C)O)[C@@]1(C)CCC/C(=C\C=C2C[C@@H](O)C[C@H](O)C2)C1	10	–	0	–	10	0.25	40	80	–
C[C@H](CCCC(C)(C)O)[C@H]1CC[C@H]2/C(=C/C=C3C[C@@H](O)C[C@H](O)C3)CCC[C@]12C	30	–	48	–	90	0.3	–	–	–
C=C1/C(=C\C=C2/CCC[C@]3(C)[C@@H]([C@H](C)[C@@H](C)CCC(C)(C)O)CC[C@@H]23)C[C@@H](O)C[C@@H]1O	33	67	–	50	100	–	–	–	–
C=C1/C(=C\C=C2/CCC[C@]3(C)[C@@H]([C@H](C)CCCC(C)(C)O)CC[C@@H]23)C[C@@H](O)C[C@@H]1O [CALCITRIOL]	–	–	–	100	–	–	–	–	Activity [9]: 100; Binding affinity [1]: 100; Activity [10]: 100; Binding affinity [6]: 100; Ca2+ serum [11]: 100; Binding affinity [12]: 100; Activity [3]: 100
C=C1/C(=C\C=C2/CCC[C@]3(C)[C@@H]([C@@H](C)[C@@H](C)CCC(C)(C)O)CC[C@@H]23)C[C@@H](O)C[C@@H]1O	1	0.25	–	0.1	8	–	–	–	–

More lines, main results first:

Relative binding affinity [1]	Relative binding affinity [4]	Relative binding affinity [6]	SMILES	ICA [2]	Relative activity [3]	Hypercalcemic activity relative to 1,25(OH)2D3 (=100) [5]	Relative activity [7]	Relative activity [8]	further results
45	–	3	C[C@H](CCCC(C)(C)O)[C@@H](C)[C@@]1(C)CCC/C(=C\C=C2C[C@@H](O)C[C@H](O)C2)C1	–	1000	13	2000	5000	–
85	–	0	C=C1/C(=C/C=C2/CCC[C@]3(C)C([C@H](C)CC#CC(C)(C)O)=CC[C@@H]23)C[C@@H](O)C[C@@H]1O	–	950	8	–	–	–
8	–	0	C[C@H](CCCC(C)(C)O)[C@H](C)[C@@]1(C)CCC/C(=C\C=C2C[C@@H](O)C[C@H](O)C2)C1	–	75	0.25	75	60	–
9	–	0	C[C@@H](CCCC(C)(C)O)[C@H](C)[C@@]1(C)CCC/C(=C\C=C2C[C@@H](O)C[C@H](O)C2)C1	–	70	25	90	85	–
1.7	0.45	–	C=C1/C(=C\C=C2/CCC[C@]3(C)[C@@H]([C@H](C)[C@H](C)CCC(C)(C)O)CC[C@@H]23)C[C@@H](O)C[C@@H]1O	25	1.3	–	–	–	–
